In PMC7877830 (Clinical and Translational Science, 2020):
Values joined by “and” are separate entries in the source; they are usually repeats but may differ in a detail not shown here. Equal values may be shown once. Read-outs that look alike come from different tables or passages of the source.

Legend:
[1] = assay type: in vivo, human; details: for AUC(0-t) / Cmax: human, plasma, oral; for Cmax: geometric mean (mean, %CV), healthy subjects
Method in brief: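 Phase I single-dose complete crossover in healthy subjects, randomised to two test formulations and a reference formulation. Dosed 300/120 mg fasting in the morning, with at least 5 days washout; subjects confined ~4 days on standardized meals. Plasma (K2EDTA, stored −20 °C) sampled predose to 48 h and extracted liquid-liquid with deuterated internal standards. Calibration ~0.200–100 ng/mL; high range ~85.0–10,000 (GLE) or ~85.0–1,050 ng/mL (PIB). Noncompartmental, linear-trapezoidal analysis; BLQ set to zero.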

[2] = system: OATP1B1; details: read-out: OATP1B1 IC50, cited from earlier work
[3] = system: OATP1B3; details: read-out: OATP1B3 IC50; in vitro; cited from earlier work
[4] = system: OATP1B1; details: as per the FDA guidance; unbound concentration in hepatic portal vein; cited from earlier work
[5] = system: OATP1B3; details: as per the FDA guidance; unbound concentration in hepatic portal vein; cited from earlier work
[6] = cited from earlier work
[7] = cited from earlier work; remark: listed apart in the source
[8] = system: OATP1B1/1B3; assay type: in vivo, human; details: for AUC0–16 of endogenous biomarker / AUC0–48 of endogenous biomarker / Cmax of endogenous biomarker: geometric mean (mean, %CV); for AUC0–16 ratio relative to baseline / AUC0–48 ratio relative to baseline / Cmax ratio relative to baseline: point estimate (90% CI)
Method in brief: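 Healthy volunteers in a crossover each got a single fasting 300/120 mg dose of formulation A, B or C. Plasma (K2EDTA, stored −20 °C) drawn predose and up to 48 h. Cmax, AUC0–16 and AUC0–48 derived noncompartmentally by linear trapezoid. Predose level served as baseline; baseline AUC = baseline concentration × interval. Ratios to baseline given with 90% CI; mixed model compared A or B with C.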

[9] = system: OATP1B1/1B3; details: n = 56; across different ethnicities; cited from earlier work
[10] = system: OATP1B1; details: read-out: Km for OATP1B1; cited from earlier work
[11] = system: OATP1B3; details: read-out: Km for OATP1B3; cited from earlier work
[12] = cited from earlier work; remark: listed apart in the source
[13] = AUC0–16, geometric mean (mean, %CV), GLE/PIB 300/120 mg Formulation A
[14] = AUC0–16, geometric mean (mean, %CV), GLE/PIB 300/120 mg Formulation B
[15] = AUC0–16, geometric mean (mean, %CV), GLE/PIB 300/120 mg Formulation C
[16] = AUC0–48, geometric mean (mean, %CV), GLE/PIB 300/120 mg Formulation A
[17] = AUC0–48, geometric mean (mean, %CV), GLE/PIB 300/120 mg Formulation B
[18] = AUC0–48, geometric mean (mean, %CV), GLE/PIB 300/120 mg Formulation C
[19] = single dose GLE/PIB 300/120 mg Formulation A, fasting
[20] = single dose GLE/PIB 300/120 mg Formulation B, fasting
[21] = single dose GLE/PIB 300/120 mg Formulation C (reference), fasting
[22] = after GLE/PIB 300/120 mg Formulation A
[23] = after GLE/PIB 300/120 mg Formulation B
[24] = after GLE/PIB 300/120 mg Formulation C

SMILES | AUC(0-t) [1, 13] [ng·h/mL] | AUC(0-t) [1, 14] [ng·h/mL] | AUC(0-t) [1, 15] [ng·h/mL] | AUC(0-t) [1, 16] [ng·h/mL] | AUC(0-t) [1, 17] [ng·h/mL] | AUC(0-t) [1, 18] [ng·h/mL] | Cmax [1, 19] [ng/mL] | Cmax [1, 20] [ng/mL] | Cmax [1, 21] [ng/mL] | OATP1B1 R value [4] | half-life [7] | AUC0–16 of endogenous biomarker [8, 22] | AUC0–48 of endogenous biomarker [8, 22] | Cmax of endogenous biomarker [8, 22] | AUC0–16 of endogenous biomarker [8, 23] | AUC0–48 of endogenous biomarker [8, 23] | Cmax of endogenous biomarker [8, 23] | AUC0–16 of endogenous biomarker [8, 24] | AUC0–48 of endogenous biomarker [8, 24] | Cmax of endogenous biomarker [8, 24] | also measured
CC(C)(C)[C@@H]1NC(=O)O[C@@H]2CCC[C@H]2OC/C=C/C(F)(F)c2nc3ccccc3nc2O[C@@H]2C[C@@H](C(=O)N[C@]3(C(=O)NS(=O)(=O)C4(C)CC4)C[C@H]3C(F)F)N(C2)C1=O [GLE, glecaprevir] | 344 | 1330 | 1800 | 367 | 1370 | 1850 | 88.5 | 330 | 444 | 5.5 | about 6 hours | – | – | – | – | – | – | – | – | – | share of exposure observed in the first 16 hours postdose ([1]; across formulations): 94–97%; exposures (Cmax, AUC0–16, AUC0–48) lower relative to reference formulation C ([1]; formulation A, fasting): ~ 80%; exposures (Cmax, AUC0–16, AUC0–48) lower relative to reference formulation C ([1]; formulation B, fasting): ~26%; IC50 ([2]; in vitro): 17 nM; IC50 [3]: 64 nM; OATP1B3 R value [5]: 2.2; fu,p (fraction of unbound inhibitor in plasma) [6]: 0.025
CC1=C(CCC(=O)O)c2cc3nc(cc4[nH]c(cc5[nH]c(cc1n2)c(CCC(=O)O)c5C)c(CCC(=O)O)c4C)C(CCC(=O)O)=C3C [CP‐I, coproporphyrin (CP)‐I] | – | – | – | – | – | – | – | – | – | – | – | 8.98 (9.10, 16) ng·h/mL | 25.4 (25.6, 12) ng·h/mL | 0.726 (0.740, 21) ng/mL | 11.7 (11.9, 23) ng·h/mL | 28.2 (28.5, 18) ng·h/mL | 1.19 (1.24, 26) ng/mL | 13.2 (13.3, 16) ng·h/mL | 30.3 (30.6, 13) ng·h/mL | 1.44 (1.48, 23) ng/mL | baseline plasma concentration ([8]; mean and SD, predose, all study periods): 0.59 ± 0.09 ng/mL and 0.90 ± 0.14 nM; AUC0–16 ratio relative to baseline [8, 22]: 0.97 (0.89 to 1.06); AUC0–48 ratio relative to baseline [8, 22]: 0.91 (0.85 to 0.97); Cmax ratio relative to baseline [8, 22]: 1.25 (1.12 to 1.41); AUC0–16 ratio relative to baseline [8, 23]: 1.25 (1.18 to 1.32); AUC0–48 ratio relative to baseline [8, 23]: 1.01 (0.96 to 1.06); Cmax ratio relative to baseline [8, 23]: 2.05 (1.81 to 2.32); AUC0–16 ratio relative to baseline [8, 24]: 1.39 (1.29 to 1.51); AUC0–48 ratio relative to baseline [8, 24]: 1.07 (1.02 to 1.13); Cmax ratio relative to baseline [8, 24]: 2.44 (2.11 to 2.82); baseline plasma concentration, previously reported range [9]: 0.5 to 1.5 nM; Km [10]: 0.13 µM; Km [11]: 3.95 µM
COC(=O)N[C@H](C(=O)N1CCC[C@H]1c1nc2cc([C@H]3CC[C@H](c4cc5nc([C@@H]6CCCN6C(=O)[C@@H](NC(=O)OC)[C@@H](C)OC)[nH]c5cc4F)N3c3cc(F)c(N4CCC(c5ccc(F)cc5)CC4)c(F)c3)c(F)cc2[nH]1)[C@@H](C)OC [PIB, pibrentasvir] | 546 | 514 | 977 | 658 | 622 | 1170 | 86.8 | 83.7 | 163 | 1.4 | ~13 h | – | – | – | – | – | – | – | – | – | exposures lower relative to reference formulation C ([1]; formulations A and B, fasting): 28–49%; IC50 ([2]; in the presence of 4% bovine serum albumin): 1300 nM; RB (blood-to-plasma concentration ratio) [12]: 0.62
CC1=C(CCC(=O)O)c2cc3nc(cc4[nH]c(cc5[nH]c(cc1n2)c(C)c5CCC(=O)O)c(CCC(=O)O)c4C)C(CCC(=O)O)=C3C [CP‐III] | – | – | – | – | – | – | – | – | – | – | – | 1.20 (1.22, 19) ng·h/mL | 3.32 (3.44, 23) ng·h/mL | 0.104 (0.105, 16) ng/mL | 1.07 (1.24, 73) ng·h/mL | 2.77 (3.44, 41) ng·h/mL | 0.113 (0.116, 25) ng/mL | 1.23 (1.30, 36) ng·h/mL | 2.87 (3.23, 41) ng·h/mL | 0.115 (0.119, 26) ng/mL | AUC0–16 ratio relative to baseline [8, 22]: 0.94 (0.84 to 1.06); AUC0–48 ratio relative to baseline [8, 22]: 0.86 (0.82 to 0.95); Cmax ratio relative to baseline [8, 22]: 1.31 (1.18 to 1.46); AUC0–16 ratio relative to baseline [8, 23]: 0.96 (0.85 to 1.08); AUC0–48 ratio relative to baseline [8, 23]: 0.90 (0.80 to 1.01); Cmax ratio relative to baseline [8, 23]: 1.34 (1.18 to 1.53); AUC0–16 ratio relative to baseline [8, 24]: 1.01 (0.86 to 1.20); AUC0–48 ratio relative to baseline [8, 24]: 0.79 (0.60 to 1.03); Cmax ratio relative to baseline [8, 24]: 1.49 (1.24 to 1.78)
